Screening results from PubChem BioAssay.
Shown are actives, neighbours in structure and some others; about 1.9% of the full set was active somewhere.
PLCg1 inh: PLC-gamma1 enzyme inhibitors, primary screen, biochemical, fluorescence, purified enzyme | 1-phosphatidylinositol 4,5-bisphosphate phosphodiesterase gamma-1 (Homo sapiens), P19174 | fluorogenic substrate | inhibition, % at 12.2 µM | hit rate 0.84% among 370,000 | AID 720700, 2013
sPLA2-III inh: human group III sPLA2 inhibitors, primary screen, biochemical, QFRET, BODIPY PC-A2 liposome substrate; AID 743126, 2013; inhibition, % at 12.2 µM; Group 3 secretory phospholipase A2 (Homo sapiens), Q9NZ20; QFRET BODIPY PC-A2 liposome hydrolysis, fluorescence; hit rate 0.56% among 370,000;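 active = inhibition above mean plus 3 SD of compounds lying within the high and low control bounds, cut at about 19% in these data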;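 note: 0% = median of test compound wells and 100% = no enzyme DMSO wells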
ARFGAP1 inh: inhibitors of rat ARFGAP1 GAP activity, primary screen, biochemical, fluorescence polarization, GDP tracer; ADP-ribosylation factor GTPase-activating protein 1 (Rattus norvegicus), Q62848; Arfgap1-stimulated ARF1 GTP hydrolysis, GDP FP detection; inhibition, % at 16.5 µM; hit rate 0.26% among 360,000;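 active = inhibition above a per-plate limit, mean inhibition of low control wells plus 3 SD, cut at about 25% in these data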;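 note: 0% = DMSO wells with enzyme and 100% = wells lacking Arfgap1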
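Material: truncated rat Arfgap1 GAP domain; Incubation: compound-enzyme preincubation 20 min, reaction 120 min, detection 60 min, 25 °C; Read-out: percent inhibition of Arfgap1-stimulated GTP hydrolysis; Technique: FP, GDP Alexa 633 tracer displaced from anti-GDP antibody, 620/688 nm; Controls: No-Arfgap1 wells (100%) versus DMSO full-reaction wells (0%); Replication: single well per compound.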
ASAP1 inh: inhibitors of human ASAP1 ArfGAP activity, primary screen, biochemical, fluorescence polarization | inhibition, % at 16.5 µM | AID 624377, 2012 | hit rate 0.19% among 360,000 | ASAP1-stimulated ARF1 GTP hydrolysis, GDP FP detection | Arf-GAP with SH3 domain, ANK repeat and PH domain-containing protein 1 (Homo sapiens), …; in the data active = inhibition above about 25%;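 note: 0% = vehicle with enzyme and substrate and 100% = no enzyme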
Target sequence (Q9ULH1 325-724 limits assumed): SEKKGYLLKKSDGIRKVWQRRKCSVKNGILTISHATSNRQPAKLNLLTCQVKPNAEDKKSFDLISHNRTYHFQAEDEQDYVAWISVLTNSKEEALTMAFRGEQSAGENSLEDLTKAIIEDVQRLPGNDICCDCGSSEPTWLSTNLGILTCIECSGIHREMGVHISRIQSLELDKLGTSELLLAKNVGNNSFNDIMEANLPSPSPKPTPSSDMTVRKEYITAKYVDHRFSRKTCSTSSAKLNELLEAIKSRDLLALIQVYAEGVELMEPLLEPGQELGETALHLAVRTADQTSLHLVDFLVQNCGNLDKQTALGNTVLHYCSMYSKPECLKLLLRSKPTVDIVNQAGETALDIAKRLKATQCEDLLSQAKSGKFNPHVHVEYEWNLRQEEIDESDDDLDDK
PLCb3 inh: human PLC-beta3 inhibitors, primary screen, biochemical, fluorescence | inhibition, % at 12.2 µM | Purified PLC-beta3, fluorogenic substrate | hit rate 0.18% among 370,000 | 1-phosphatidylinositol 4,5-bisphosphate phosphodiesterase beta-3 (Homo sapiens), Q01970; in the data active = inhibition above about 11%;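 note: 0% = median of compound wells on plate and 100% = full blocker control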
PLCg1 ctr: PLC-gamma1 enzyme inhibitors, counter-screen for PLC-beta3 inhibitor project, biochemical, fluorescence. shares compounds with PLCg1 inh. purified PLC-gamma1, fluorogenic substrate. inhibition, % at 12.3 µM. hit rate 3.1% among 3,300. AID 743258, 2014
PLCbeta3 conf: PLC-beta3 inhibitor confirmation, biochemical, fluorescence, purified enzyme; shares compounds with PLCg1 inh; fluorogenic substrate fluorescence; inhibition, % at 12.3 µM; hit rate 1% among 3,300; in the data active = inhibition above about 11%
* marks the source's active call; other numbers are inactive results; · = no result given; ! = a repeat was not active. Cut-off read from the data, not from the text of the source, unless noted: active = inhibition above about 9.5%; inactive = the rest.

SMILES | PLCg1 inh | sPLA2-III inh | ARFGAP1 inh | ASAP1 inh | PLCb3 inh | PLCg1 ctr | PLCbeta3 conf
O=[N+]([O-])c1ccc(N2CCCC2)cc1N1CCCC1 | 9.6* | 6.5 | -1.7 | 5.8 | 3.6 | -4.5 | -2.7
Cc1ncc([N+](=O)[O-])n1CC(=O)N/N=C/c1ccccc1F | 6.0 | 12.0 | 7.7 | 0.9 | 11.1* | 3.3 | 4.2
C=CCN(CC#Cc1ccccc1)Cc1ccc2c(c1)OCO2 | -0.2 | 1.8 | · | · | 0.3 | · | ·
COc1ccc(C=Nn2c(-c3ccc(F)cc3)n[nH]c2=S)cc1OCc1ccccc1 | -1.3 | 2.8 | · | · | 3.2 | · | ·
COc1ccccc1NC(=O)c1ccccc1S(=O)(=O)c1ccc([N+](=O)[O-])cc1 | 9.8* | 3.2 | -2.6 | 8.2 | -0.9 | -2.3 | -2.2
COc1ccc(C2C(C(=O)N3CCC(C)CC3)CC(=O)N2c2ccc(OC)cc2)cc1 (stereo not given) | -1.4 | 3.1 | · | · | 1.5 | · | ·
Cc1ccc(-c2cc(-c3nnc(SCC(=O)N4c5ccccc5Sc5ccc(Cl)cc54)n3N)[nH]n2)cc1 | 0.5 | 0.5 | · | · | 3.0 | · | ·
O=c1[nH]c(-c2ccccn2)nc(C(F)(F)F)c1Br | 10.6* | 7.7 | -25.5 | -13.2 | 0.7 | -5.0 | -3.5
Cc1ccc(NC(=O)CSc2nnc(-c3cnccn3)n2C)cc1C | 9.7* | 9.1 | 10.5 | 1.7 | -8.2 | -4.4 | -0.4
CCOc1cc(/C=N\NC(=O)Cn2nnc3ccccc32)ccc1O | 10.2* | 1.9 | 9.5 | 6.8 | 3.7 | 4.5 | 4.6
Cc1ccc(/C=N/Nc2cccc3cccnc23)c(O)c1 | -10.0 | 1.5 | 4.2 | 0.9 | -9.8 | · | ·
COCC(C)n1c(-c2ccc3c(c2)NC(=O)CO3)csc1=Nc1ccc(OC(F)F)cc1 (stereo not given) | 12.2*! | 1.5 | 5.3 | -9.8 | 4.5 | 4.1 | 3.1
C=CCN=C1NC(c2ccccc2)C(C(=O)OC)=C(C)N1C (stereo not given) | 4.7 | -1.5 | -12.3 | -2.1 | 6.0 | · | ·
CN(CC(=O)Nc1ccc(F)c(F)c1F)C1CCCCC1 | 10.5* | 9.2 | 17.0 | 6.4 | 2.4 | -5.0 | -3.5
Clc1ccccc1CSc1nnc(-c2ccccn2)n1Cc1ccco1 | 11.8* | -27.5 | 0.8 | -8.3 | 0.6 | -5.5 | -4.2
CC(C)(C)N(Cc1cn(CC2CCCCC2)nn1)S(=O)(=O)c1ccccc1Br | 1.1 | -0.7 | · | · | 3.2 | · | ·
COc1cc(OC)cc(C(=O)NC2CCN(Cc3nnnn3Cc3cccs3)CC2)c1 | 11.5* | -2.0 | -1.8 | -2.8 | 5.1 | 0.8 | -0.8
O=C(CSC1CS(=O)(=O)c2cc([N+](=O)[O-])ccc21)NNC(=O)c1ccccc1 (stereo not given) | 10.0* | -3.4 | 5.3 | -4.7 | 5.1 | -7.1 | -2.0
COc1ccc2c(c1)CCCN2C(=O)C1CCCN(S(=O)(=O)c2ccc(Cl)s2)C1 (stereo not given) | -1.6 | -7.5 | · | · | -5.1 | · | ·
O=C(CCSc1ccccc1)N1CCN(C(=O)c2ccco2)CC1 | 13.6* | 0.4 | 0.0 | 4.0 | 1.6 | -2.7 | -4.3
CCCCn1c(=S)[nH]c2c(=O)n(C)c(=O)n(C)c21 | 2.9 | 7.0 | -9.3 | 4.8 | -0.1 | · | ·
CCOC(=O)c1c2c(n(Cc3ccccc3)c1C)C(=O)C(=O)c1ccccc1-2 | 17.1* | 9.3 | 4.5 | 18.4 | 4.3 | 36.1* | 10.7*
O=C(OCc1ccccc1Cl)c1cc([N+](=O)[O-])ccc1N1CCOCC1 | 13.9* | -8.2 | -9.9 | -14.1 | 2.9 | 0.3 | 2.3
